Experimental data from article PMC6294321 (Molecular cell, 2018).
Positions count from the first letter of the chain named. Where no end group is shown, it is not given here.

Columns and labels:
[1] = molecular target: GST-KLHDC2 (kelch repeat domain, amino acid 1-362) (human) (UniProt Q9Y2U9); experiment: AlphaScreen or HTRF
[2] = molecular target: GST-KLHDC2 R241K (kelch repeat domain) (human) (UniProt Q9Y2U9); experiment: AlphaScreen or HTRF
[3] = molecular target: T1, GST-tagged KLHDC2 (kelch repeat domain, WT) (Homo sapiens, UniProt Q9Y2U9); experiment: AlphaScreen competition assay, wild type KLHDC2; type: binding; settings: USP1 vs SelK 8 aa peptide
T1 sequence (Q9Y2U9 1-362): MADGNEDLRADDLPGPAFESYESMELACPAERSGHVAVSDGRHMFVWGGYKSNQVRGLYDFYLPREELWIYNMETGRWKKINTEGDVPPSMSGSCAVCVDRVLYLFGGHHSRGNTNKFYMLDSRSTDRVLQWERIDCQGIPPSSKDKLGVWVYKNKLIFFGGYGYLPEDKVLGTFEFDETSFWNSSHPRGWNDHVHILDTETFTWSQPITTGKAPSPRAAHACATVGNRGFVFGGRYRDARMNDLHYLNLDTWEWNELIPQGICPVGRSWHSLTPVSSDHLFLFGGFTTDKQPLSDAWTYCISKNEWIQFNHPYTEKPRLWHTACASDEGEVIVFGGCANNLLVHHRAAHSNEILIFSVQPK
In short: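 Human KLHDC2 kelch domain (aa 1–362), GST-tagged, was expressed in baculovirus-infected Hi5 cells. It was purified by glutathione agarose, Q Sepharose and Superdex-200. The assay used 0.12 nM protein on anti-GST acceptor beads and 1.7 nM biotinylated 12 aa SelK peptide on streptavidin donor beads, 5 μg/ml beads. Buffer: HEPES pH 7.5, NaCl, TCEP, Tween-20, BSA. Competitor peptides ran 2 nM–3 mM, in triplicate; IC50 by non-linear fitting.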

[4] = molecular target: T2, GST-KLHDC2 (kelch repeat domain, amino acid 1-362) (human, UniProt Q9Y2U9 1-362); experiment: AlphaScreen or HTRF
T2 sequence (looked up): T1 sequence (Q9Y2U9 1-362)

[5] = molecular target: T3, GST-KLHDC2 R241K (kelch repeat domain) (human, UniProt Q9Y2U9 1-362, R241K); experiment: AlphaScreen or HTRF
T3 sequence (looked up): T1 sequence (Q9Y2U9 1-362) with R241K

[6] = molecular target: T2, GST-KLHDC2 (kelch repeat domain, amino …); experiment: BLI

diglycine (2 aa SelK degron peptide, label-free)
Kd [1]: 360000 nM

8 aa USP1-NTD C-end degron peptide
IC50 [1]: 69.5 nM | IC50 [2]: 62600 nM

EAIGLLGG-OH [USP1-NTD degron peptide]
fold lower potency/affinity vs SelK [3]: about 7 fold

LRGPSPPPMAGG (peptide, UniProt Q9Y6D0 80-91, looked up) [12 aa SelK degron peptide (label-free)]
IC50 [4]: ~3 nM

SPPPMAGG-NH2 (peptide, UniProt Q9Y6D0 84-91, looked up) [8 aa SelK degron peptide, C-terminally amidated]
fold decrease in affinity against the unmodified 8 aa peptide [4]: ~1000 fold

PPMAGG (peptide, UniProt Q9Y6D0 86-91, looked up) [6 aa SelK degron peptide (label-free)]
binding result [4]: binds

SPPPMAGG (peptide, UniProt Q9Y6D0 84-91, looked up) [8 aa SelK C-end degron peptide (label-free, wild type)]
IC50 [5]: 5900 nM

LRGPSPPPMAGG (peptide, UniProt Q9Y6D0 80-91, looked up, also: biotin, position not given here) [biotinylated 12 aa SelK degron peptide]
Kd [6]: ~4 nM
